Published values pooled from the literature.
Each line is one published result; the experiments were not run side by side.
Organism: Aspergillus niger
Effect on: microbial growth

Cc1ccc(C)n1-c1ccc(-c2nnc(-c3ccc(O)cc3)[nH]2)cc1
MIC (broth dilution; ATCC6275): 31.2 µg/mL

Oc1ccc(Br)cc1-c1nc2ccccc2[nH]1
MIC (ATCC16404): 512 µg/mL

O=C1NN=C(N=Cc2ccc(O)cc2O)C1=NNn1c(-c2ccccc2)nc2ccccc2c1=O
MIC (broth dilution): 107 µM

Cc1ccc(C)n1-c1ccc(-c2nnc(-c3ccc(Br)cc3)[nH]2)cc1
MIC (broth dilution; ATCC6275): 4 µg/mL

CC1=NN(CNC(=O)c2ccccn2)C(=O)C1=NNn1c(-c2ccccc2)nc2ccccc2c1=O
MIC (broth dilution): 104 µM

Cc1ccc2nc(-c3ccc(Cl)c(Cl)c3)[nH]c2c1
MIC (ATCC16404): 32 µg/mL

Cc1ccc(C)n1-c1ccc(-c2n[nH]c(=S)[nH]2)cc1
MIC (broth dilution; ATCC6275): > 500 µg/mL

CC1=NN(CNC(=O)c2ccccc2)C(=O)C1=NNn1c(-c2ccccc2)nc2ccccc2c1=O
MIC (broth dilution): 104 µM

Cc1ccc2nc(-c3cc(Br)ccc3O)[nH]c2c1
MIC (ATCC16404): 256 µg/mL

O=C(O)c1cn(C2CC2)c2cc(N3CCNCC3)c(F)cc2c1=O
MIC (broth dilution): 25.5 µM

Cc1cc(=O)[nH]n1C(=O)c1ccc(-n2c(C)ccc2C)cc1
MIC (broth dilution; ATCC6275): 250 µg/mL

Cc1ccc2nc(-c3ccco3)n(Cc3ccccc3)c2c1
MIC (ATCC16404): 512 µg/mL

Clc1ccccc1C(c1ccccc1)(c1ccccc1)n1ccnc1
inhibition zone (disc diffusion; 20000 µg/mL): 25 mm

Clc1ccccc1C(c1ccccc1)(c1ccccc1)n1ccnc1
inhibition zone (disc diffusion; 100 µg/mL): 18 mm

CSc1ccc(-c2nc3ccc(C)cc3[nH]2)cc1
MIC (ATCC16404): 64 µg/mL

O=C1NN=C(N=Cc2ccccc2)C1=NNn1c(-c2ccccc2)nc2ccccc2c1=O
MIC (broth dilution): 57.1 µM

Cc1ccc(C)n1-c1ccc(-c2nnc(S)s2)cc1
MIC (broth dilution; ATCC6275): 125 µg/mL
